Rows were chosen to be rich in hits. Some 4.8% of all compounds tested hit in one or more screens of this group.
PAFAH1B2 FP inh: blocks human PAF acetylhydrolase 1b catalytic subunit 2; 340,000 tested, 1.2% active; P68402; AID 492953; recombinant PAFAH1B2, FP-rhodamine activity probe, fluorescence polarization; inhibition, % at 3.39 µM;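 active means inhibition above the mean of all tested compounds plus 3 SD, cut at about 24% in these data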
PAFAH2 inh: PAFAH2 (human) inhibition | Q99487 | recombinant PAFAH2, FP-rhodamine activity probe, fluorescence polarization | inhibition, % at 3.39 µM | 340,000 tested, 0.99% active | AID 492956;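 active means inhibition above the mean over all tested compounds plus 3 SD, cut at about 30% in these data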;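 further: inhibitors block probe labeling of enzyme so polarization drops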
GRIN3A LBD mod: modulators (binders) of human NR3A ligand-binding domain. NR3A LBD differential scanning fluorimetry, Tm shift; 0% = protein alone, 100% = glycine-bound protein. 340,000 tested, 2.5% active. AID 1259313. Tm shift relative to glycine control, % at 25 µM;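 active means melting temperature shift of at least 10% of the positive control shift, at one fixed dose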
UCH37 DUB inh: inhibitors of human deubiquitinating enzyme UCH37. inhibition, % (concentration not given with the values). 330,000 tested, 0.33% active. purified proteasome/UCH37, Ub-AMC cleavage fluorescence. Q9Y5K5. AID 588478;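 active means mean inhibition over replicate wells above about 20%, limit read from the data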
Target sequence (Q9Y5K5 whole entry, looked up): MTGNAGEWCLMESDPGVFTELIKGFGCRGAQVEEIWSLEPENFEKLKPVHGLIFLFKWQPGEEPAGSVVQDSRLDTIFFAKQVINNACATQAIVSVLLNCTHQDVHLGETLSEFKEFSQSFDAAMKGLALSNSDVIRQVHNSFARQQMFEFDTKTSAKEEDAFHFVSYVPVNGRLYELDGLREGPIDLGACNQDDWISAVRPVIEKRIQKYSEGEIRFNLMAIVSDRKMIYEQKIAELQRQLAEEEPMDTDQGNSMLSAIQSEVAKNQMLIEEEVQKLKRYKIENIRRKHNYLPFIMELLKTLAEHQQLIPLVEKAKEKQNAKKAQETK
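Reagent: Ub-AMC substrate; assay system: Proteasome-associated human UCH37 deubiquitinase; controls: no-proteasome and no-compound wells; read-out: % inhibition of Ub-AMC cleavage fluorescence; timing: 30 min preincubation with enzyme, 25 min cleavage at room temperature; signal: AMC fluorescence from Ub-AMC cleavage, excitation 355 nm, emission 460 nm; buffer or medium: Tris-HCl pH 7.4 plus ovalbumin, ATP-MgCl2, DTT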
PAFAH1B3 inh: PAFAH1B3 (human) inhibition | recombinant PAFAH1B3, FP-rhodamine probe, fluorescence polarization | inhibition, % at 3.39 µM | 340,000 tested, 0.28% active | AID 492972 | Q15102;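 active means inhibition above the screen-wide average of all tested compounds plus 3 SD, cut at about 25% in these data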
pPAFAH inh: inhibitors of human plasma PAF acetylhydrolase (pPAFAH). 330,000 tested, 1.5% active. Q13093. inhibition, % at 3.39 µM. recombinant pPAFAH, FP-rhodamine probe fluorescence polarization;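 active means inhibition above the mean inhibition across the screen plus 3 SD, cut at about 25% in these data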;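 further: inhibitors block binding of the rhodamine activity-based probe so polarization drops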
Target sequence (Q13093 whole entry, looked up): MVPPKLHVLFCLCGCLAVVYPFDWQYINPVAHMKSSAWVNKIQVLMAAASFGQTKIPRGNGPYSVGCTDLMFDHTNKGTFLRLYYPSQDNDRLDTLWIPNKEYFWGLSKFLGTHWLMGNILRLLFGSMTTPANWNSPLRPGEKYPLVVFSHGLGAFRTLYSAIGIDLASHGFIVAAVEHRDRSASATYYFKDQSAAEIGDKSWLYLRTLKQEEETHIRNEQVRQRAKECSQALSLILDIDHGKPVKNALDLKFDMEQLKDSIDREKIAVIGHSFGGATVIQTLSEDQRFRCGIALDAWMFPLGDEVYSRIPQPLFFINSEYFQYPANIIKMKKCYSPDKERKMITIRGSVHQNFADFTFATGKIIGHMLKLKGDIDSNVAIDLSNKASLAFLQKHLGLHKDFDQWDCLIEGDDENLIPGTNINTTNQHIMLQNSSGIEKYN
A number is an active result.

How did COc1ccc(C#Cc2ccc3c(c2)c(=O)c2ccccc2n3C)cc1 do in these assays?
PAFAH1B2 FP inh: inactive; PAFAH2 inh: inactive; GRIN3A LBD mod: 12.1; UCH37 DUB inh: inactive; PAFAH1B3 inh: inactive; pPAFAH inh: inactive

How did O=[N+]([O-])c1cccc(-c2csc(N/N=C/c3cccc(O)c3)n2)c1 do in these assays?
PAFAH1B2 FP inh: inactive; PAFAH2 inh: inactive; GRIN3A LBD mod: 23.8; PAFAH1B3 inh: inactive; pPAFAH inh: inactive

Results for Cc1cnc2ncc3sccc3c2c1 ?
PAFAH1B2 FP inh: inactive; PAFAH2 inh: inactive; GRIN3A LBD mod: inactive; UCH37 DUB inh: inactive; PAFAH1B3 inh: inactive; pPAFAH inh: inactive

Results for CCOC(=O)Cc1cc(-c2ccc(O)cc2)nc2ccc3ccccc3c12 ?
PAFAH1B2 FP inh: inactive; PAFAH2 inh: inactive; GRIN3A LBD mod: 18.4; UCH37 DUB inh: inactive; PAFAH1B3 inh: inactive; pPAFAH inh: inactive

What do the screens show for `Cc1ccc(S(=O)(=O)N2CCN(CC(=O)NN=Cc3ccc(O)c(O)c3)CC2)cc1`?
UCH37 DUB inh: inactive

What do the screens show for `Clc1ccc(-c2cc3ccccc3[nH]2)cc1`?
PAFAH1B2 FP inh: inactive; PAFAH2 inh: inactive; GRIN3A LBD mod: 16.9; UCH37 DUB inh: inactive; PAFAH1B3 inh: inactive; pPAFAH inh: inactive

What do the screens show for `CCN(c1ccccc1)S(=O)(=O)c1cc(C(=O)O)ccc1C`?
PAFAH1B2 FP inh: 52.7; PAFAH2 inh: inactive; GRIN3A LBD mod: inactive; UCH37 DUB inh: inactive; PAFAH1B3 inh: inactive; pPAFAH inh: inactive

Results for CN(C)c1ccc(C(CNS(=O)(=O)c2ccc(F)cc2)c2c[nH]c3ccccc23)cc1 (stereo not given) ?
PAFAH1B2 FP inh: inactive; PAFAH2 inh: inactive; GRIN3A LBD mod: 16; UCH37 DUB inh: inactive; PAFAH1B3 inh: inactive; pPAFAH inh: inactive

How did CSc1ccc(C=NNC(=O)CN2CCN(Cc3ccc(Cl)cc3)CC2)cc1 do in these assays?
UCH37 DUB inh: inactive

What do the screens show for `COc1cccc(NC(=O)c2ccc(NC(C)=O)cc2)c1`?
PAFAH1B2 FP inh: inactive; PAFAH2 inh: inactive; GRIN3A LBD mod: inactive; UCH37 DUB inh: 26; PAFAH1B3 inh: inactive; pPAFAH inh: inactive

What do the screens show for `O=C(NN=C/C=C\c1ccccc1[N+](=O)[O-])c1cccs1`?
UCH37 DUB inh: inactive

What do the screens show for `NC(=O)c1sc2nc3c(c(-c4ccco4)c2c1N)CCCC3`?
PAFAH1B2 FP inh: inactive; PAFAH2 inh: inactive; GRIN3A LBD mod: inactive; UCH37 DUB inh: inactive; PAFAH1B3 inh: inactive; pPAFAH inh: inactive

What do the screens show for `O=C(COC(=O)c1ccccc1)NC(=O)NC1CCCC1`?
PAFAH1B2 FP inh: inactive; PAFAH2 inh: inactive; UCH37 DUB inh: inactive; PAFAH1B3 inh: inactive

What do the screens show for `Cn1c(CCN2CCN(c3ccccn3)CC2)nc2cc(NS(=O)(=O)c3ccc(Cl)cc3)ccc21`?
PAFAH1B2 FP inh: 25.6; PAFAH2 inh: inactive; GRIN3A LBD mod: inactive; UCH37 DUB inh: inactive; PAFAH1B3 inh: inactive; pPAFAH inh: inactive

What do the screens show for `N#CCCn1cc(C=NO)c(-c2ccc(-c3ccccc3)cc2)n1`?
UCH37 DUB inh: inactive

Results for Cc1nn(CC(C)C(=O)N2CCN(S(=O)(=O)c3ccc(Cl)cc3)CC2)c(C)c1C (stereo not given) ?
PAFAH1B2 FP inh: 25.8; PAFAH2 inh: inactive; GRIN3A LBD mod: inactive; UCH37 DUB inh: inactive; PAFAH1B3 inh: inactive; pPAFAH inh: inactive

Results for CC(C)Oc1c(Br)cc(Br)cc1C=NNC(N)=S ?
UCH37 DUB inh: inactive

What do the screens show for `O=C(Nc1ccc(Cl)cc1)Nc1ccc(S(=O)(=O)Nc2ncccn2)cc1`?
PAFAH1B2 FP inh: inactive; PAFAH2 inh: inactive; GRIN3A LBD mod: inactive; UCH37 DUB inh: inactive; PAFAH1B3 inh: inactive; pPAFAH inh: inactive

Results for O=C1Nc2ccccc2C1=Nc1sc2c(c1C(=O)NCCc1ccccc1)CCCC2 ?
UCH37 DUB inh: inactive

What do the screens show for `Cc1cc(Nc2ccccc2)nc(-c2ccccc2O)n1`?
PAFAH1B2 FP inh: inactive; PAFAH2 inh: inactive; GRIN3A LBD mod: 10.7; UCH37 DUB inh: inactive; PAFAH1B3 inh: inactive; pPAFAH inh: inactive

Results for Cc1csc(=NN=C2CCCCC2)n1Cc1ccco1 ?
UCH37 DUB inh: inactive

What do the screens show for `O=C(COC(=O)c1ccccc1SCC(=O)N1CCCC1)NC1CCS(=O)(=O)C1` (stereo not given)?
PAFAH1B2 FP inh: inactive; PAFAH2 inh: inactive; GRIN3A LBD mod: inactive; UCH37 DUB inh: inactive; PAFAH1B3 inh: inactive; pPAFAH inh: inactive

What do the screens show for `Nc1nc(-c2cc(O)ccc2[N+](=O)[O-])cc(-c2ccccc2)c1[N+](=O)[O-]`?
PAFAH1B2 FP inh: inactive; PAFAH2 inh: inactive; GRIN3A LBD mod: 11; PAFAH1B3 inh: inactive

How did CC(=O)c1c(C)[nH]c(C(=O)CN2C(=O)NC(C)(c3ccc4c(c3)OCCO4)C2=O)c1C (stereo not given) do in these assays?
PAFAH1B2 FP inh: inactive; PAFAH2 inh: inactive; GRIN3A LBD mod: 31.9; UCH37 DUB inh: inactive; PAFAH1B3 inh: inactive; pPAFAH inh: inactive

Results for COc1ccc([C@@H]2CC=C(C(=O)O)[C@H](c3ccc(F)cc3)N2S(=O)(=O)c2ccc(Cl)cc2)cc1 ?
PAFAH1B2 FP inh: 29; PAFAH2 inh: inactive; GRIN3A LBD mod: inactive; UCH37 DUB inh: inactive; PAFAH1B3 inh: inactive; pPAFAH inh: inactive

Results for Cc1ccc(/C=C/C2=Cc3c(sc(NC(=O)CSc4n[nH]c(N)n4)c3C#N)C(C)(C)C2)o1 ?
pPAFAH inh: 58

What do the screens show for `COc1ccc(C=NNC(=O)c2ccc(COc3cccc4cccnc34)cc2)cc1OC`?
UCH37 DUB inh: inactive

Results for CC1CC(C)CN(C(=O)/C(=C\c2ccccc2)c2ccccc2)C1 (stereo not given) ?
PAFAH1B2 FP inh: inactive; PAFAH2 inh: inactive; GRIN3A LBD mod: inactive; UCH37 DUB inh: inactive; PAFAH1B3 inh: inactive; pPAFAH inh: inactive

Results for CCn1nc([N+](=O)[O-])c(C(C#N)c2nc3ccccc3n2C)c(Cl)c1=O (stereo not given) ?
PAFAH1B2 FP inh: inactive; PAFAH2 inh: inactive; GRIN3A LBD mod: inactive; UCH37 DUB inh: inactive; PAFAH1B3 inh: inactive; pPAFAH inh: inactive

How did CCOP(=O)(OCC)C(NC(=O)Nc1ccc(C)c(Cl)c1)c1ccccc1 (stereo not given) do in these assays?
PAFAH1B2 FP inh: inactive; PAFAH2 inh: inactive; GRIN3A LBD mod: 23.8; UCH37 DUB inh: inactive; PAFAH1B3 inh: inactive; pPAFAH inh: inactive

How did Cc1ccc(NC(CNS(=O)(=O)c2ccc(Cl)cc2)c2ccccc2)cc1 (stereo not given) do in these assays?
PAFAH1B2 FP inh: inactive; PAFAH2 inh: inactive; GRIN3A LBD mod: 11.3; UCH37 DUB inh: inactive; PAFAH1B3 inh: inactive; pPAFAH inh: inactive

How did O=C(Cn1c2c(sc1=O)C1c3ccccc3OCC1CS2)Nc1ccc(Cl)c(Cl)c1 (stereo not given) do in these assays?
PAFAH1B2 FP inh: inactive; PAFAH2 inh: inactive; GRIN3A LBD mod: 23.6; UCH37 DUB inh: inactive; PAFAH1B3 inh: inactive; pPAFAH inh: inactive

What do the screens show for `COC(=O)CCCC1=CC2=CC(=O)C(C)(OC(=O)c3ccco3)C(=O)C2=CO1` (stereo not given)?
pPAFAH inh: 46.8
